The text below walks through data of paper PMC7598728 (Biochemistry, 2020).

One data set relates to Vero cells. In words: Compound cytotoxicity. The format is cell-based. The following applies: 25 μM, no virus, 3 days, triplicate, values <1 = cytotoxic. An outline of the steps:
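Vero cells seeded at 1 × 10^4 cells/well were exposed the next day, with no virus, to the DMSO-dissolved test compound. Handling matched the infected viability assay, including the 1 h 37 °C compound pre-incubation step. Viability was read by CellTiter-Fluor after 3 days.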

The subject of data set [1] is Zika-induced caspase 3/7 activity in Vero cells. The data set is described as follows: Caspase activity assay. The format is cell-based, Zika virus. To be noted: tested at 25 μM; relative to virus alone or virus with DMSO. An outline of the steps:
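ZIKV MR766 was pre-incubated with the DMSO-dissolved test compound or controls for 1 h at 37 °C, then added to Vero cells seeded at 1 × 10^4 cells/well the previous day (medium removed). Cells were incubated 3 days, viability read first (CellTiter-Fluor), then caspase 3/7 luminescence (Caspase-Glo 3/7). Run in triplicate.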

Data set [2] deals with Zika strain MR766 (ZIKV-induced cell killing of Vero cells). In words: Cell viability assay in the presence of virus. The following applies: tested at 25 μM; values over 1 signify inhibition of ZIKV-induced cell killing. The format is cell-based, Zika virus. An outline of the steps:
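Vero cells (DMEM, 10% heat-inactivated FBS, 37 °C, 5% CO2) were seeded at 1 × 10^4 cells/well. The next day they were infected with ZIKV that had been pretreated 1 h at 37 °C with the DMSO-dissolved test compound or controls. After 3 days, viability was read by CellTiter-Fluor fluorescence and normalized to infected cells. Run in triplicate.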

Data set [3] has as its system Zika strain MR766 (infectivity in Vero cells). In words: TCID50 end point dilution infectivity assay. The format is cell-based, Zika virus. The following applies: tested at 25 μM; activity cutoff <0.6. An outline of the steps:
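End-point dilution: Vero cells were seeded at 2 × 10^4 cells/well. The next day, medium was replaced with serial dilutions of ZIKV, untreated or pretreated 1 h at 37 °C with the test compound or controls. After 6 days at 37 °C, cells were fixed in 3.7% formaldehyde and stained with crystal violet. Wells were scored for CPE, and TCID50 was calculated by the Reed and Muench method.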

`C#C[C@@]1(O)[C@H](O)[C@@H](CO)O[C@H]1n1ccc2c(N)ncnc21` [NITD008]: the compound cytotoxicity result in the data set on Vero cells is given as “some cytotoxicity”. Further, in data set [1], the caspase activity result is reported as “suppressed caspase activity”. Also, the “cell viability (normalized to ZIKV-infected cells)” value in data set [2] was above 1.0. In data set [3], this compound yielded a TCID50 infectivity below 0.6.
For the compound `C[C@H](NC(=O)C(=O)Nc1ccccc1C(C)(C)C)C(=O)N[C@@H](CC(=O)O)C(=O)COc1c(F)c(F)cc(F)c1F` [emricasan], the caspase activity result in data set [1] was “suppressed caspase activity”.
